Source: ChEMBL document CHEMBL3603751, “A new small molecule inhibitor of soluble guanylate cyclase” (Bioorg Med Chem, 2015)
Active and inactive are the calls of the source. The calls are words filed in the database; no cut-off is given here.

How the values were obtained:
Bos taurus = species: Bos taurus; assay: Inhibition of bovine lung sGC using GTP as substrate assessed as inhibition of NO-stimulated cGMP formation at 100 uM preincubated with protein followed by NO addition measured after 2 mins by radioimmunoassay relative to control
Method in brief: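 Purified bovine lung sGC (5 ng/ml) in 50 mM Tris, 0.3 mM MgCl, 100 μM EGTA, 0.045% BSA, 1000 units/mL SOD, pH 7.4, with 1 mM MgGTP at 37 °C. Compound (100 μM) added before DEA/NO (30 nM). Reaction ran 2 min, then aliquots were boiled in 50 mM Tris/4 mM EDTA. cGMP was quantified by [3H] radioimmunoassay.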

[1] = molecular target: T1, Adenylate cyclase (Homo sapiens) (UniProt Q8NFM4+O60503+Q08828+P40145+O60266+O95622+O43306+Q08462+P51828); assay: Inhibition of adenylyl cyclase (unknown origin); assay type: protein assay
Rattus norvegicus = species: Rattus norvegicus; assay: Inhibition of sGC in rat cerebellar slices assessed as inhibition of NMDA-induced cGMP production at 100 uM preincubated for 10 mins followed by phosphodiesterase inhibitor IBMX addition by radioimmunoassay
Method in brief: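 Sagittal cerebellar slices 0.4 mm thick were cut from 10-day-old rats. Antagonists were added 10 min before IBMX (1 mM, 10 min preincubation). Slices were inactivated in boiling Tris–HCl (50 mM, pH 7.5) with EDTA (4 mM) and sonicated. Protein was measured by bicinchoninic acid and cGMP by radioimmunoassay.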

[2] = molecular target: T1, Adenylate cyclase (Homo sapiens); assay: Inhibition of forskolin-stimulated adenylyl cyclase (unknown origin)
[3] = molecular target: Soluble guanylate cyclase (Homo sapiens) (UniProt Q02153+O75343+P33402+Q02108); assay: Binding affinity to human recombinant sGC catalytic subunit by surface plasmon resonance analysis; assay type: protein-complex assay

Row | Structure (SMILES) | inhibition (Bos taurus) | further results
1 | Oc1cccc(Nc2nc3ccc(Cl)cc3nc2Nc2cccc(O)c2)c1 | inactive | –
2 | N#Cc1ccc2nc(Nc3cccc(O)c3)c(Nc3cccc(O)c3)nc2c1 | inactive | –
3 | CC(=O)Nc1cccc(Nc2nc3ccc([N+](=O)[O-])cc3nc2Nc2cccc(NC(C)=O)c2)c1 | inactive | –
4 | CC(=O)Nc1ccc(Nc2nc3ccc([N+](=O)[O-])cc3nc2Nc2ccc(NC(C)=O)cc2)cc1 | inactive | –
5 | N#Cc1ccc2nc(Nc3ccc(O)cc3)c(Nc3ccc(O)cc3)nc2c1 | inactive | –
6 | O=[N+]([O-])c1ccc2nc(Nc3ccc(O)cc3)c(Nc3ccc(O)cc3)nc2c1 | – | inhibition [1]: inactive; inhibition (Rattus norvegicus): Active; inhibition [2]: inactive
7 | Nc1ccc2nc(Nc3ccc(O)cc3)c(Nc3ccc(O)cc3)nc2c1 | inactive | –
8 | CNC(=O)c1ccc2nc(Nc3cccc(O)c3)c(Nc3cccc(O)c3)nc2c1 | – | RU [3]: 9.6

Continued, in another order:

Row | inhibition (Bos taurus) | Structure (SMILES) | further results
9 | inactive | COc1ccc(Nc2nc3ccc([N+](=O)[O-])cc3nc2Nc2ccc(OC)cc2)cc1 | –
10 | inactive | O=[N+]([O-])c1ccc2nc(Nc3ccc(F)cc3)c(Nc3ccc(F)cc3)nc2c1 | –
11 | inactive | Oc1ccc(Nc2nc3ccc(Cl)cc3nc2Nc2ccc(O)cc2)cc1 | –
